Shown are actives, neighbours in structure and some others; about 1.9% of the full set was active somewhere.
HIF activator: HIF pathway transcriptional activation. activation, % at 7.5 µM (by protocol). 0.32% of 300,000 active. U2OS HRE-luciferase reporter, luminescence; normalized: DMSO 0%, desferrioxamine 100%. AID 1910;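 active = mean activation of at least 10% of the iron chelator positive control signal, with at least half of replicates also reaching 10%; inconclusive = mean and replicate majority disagree about reaching 10%; inactive = mean and most replicates under 10%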
Calb FLC: affects C. albicans growth with fluconazole; C. albicans CaCi-2 (fluconazole-resistant clinical isolate) + fluconazole, Alamar Blue growth, 48 h; growth inhibition, % (no concentration beside the values); 0.57% of 300,000 active;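 active = growth inhibition above about 58% in most replicates, limit read from the data, passing the limit was not always enough; inconclusive = exactly half the replicates above a set limit; inactive = most replicates below a set limit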;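 note: all wells also contain fluconazole at 8 µg/ml as a sub-toxic cotreatment; 0% = median of DMSO wells and 100% = median of geldanamycin control wells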
FXN GAA850 act: activators of GAA850 frataxin (FXN) promoter; HEK293 lucGAA850 FXN promoter luciferase reporter, 24 h; percent of 10 µM SAHA response; activation, % at 6 µM; 0.56% of 360,000 active; AID 540364;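 active = activation above the average of all compounds screened plus 3 SD, cutoff fixed separately per campaign, cut at about 7.5% in these data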;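 note: 0% = DMSO wells and 100% = 10 µM SAHA wells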
procasp7 counter: activates human procaspase-7, counter-screen for procaspase-3 activators | P55210 | 0.093% of 330,000 active | activation, % at 8.5 µM | recombinant procaspase-7, Ac-DEVD-pNA absorbance 405 nm; D23A/D198A/D206A triple mutant, cannot self-cleave; scale: DMSO 0, 5 µM enzyme 100;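 active = percent activation above the screen-wide mean plus 3 SD, cut at about 25% in these data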
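signal = Epi-absorbance of released pNA at 405 nm, two timepoints | assay system = Uncleavable procaspase-7 mutant enzyme | reagent = Ac-DEVD-pNA substrate, 400 µM as added | times = 1 h enzyme–compound preincubation and 2 h substrate reaction, both 25 °C | benchmarks = low DMSO alone, high DMSO plus 5 µM PC-7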
procasp3 activ: activates human procaspase-3; recombinant procaspase-3 D3A, Ac-DEVD-pNA absorbance 405 nm; activation, % at 8.5 µM; 0.11% of 330,000 active; AID 463141;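 active = activation above the mean of all tested compounds plus 3 SD, cut at about 21% in these data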;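 note: 0% = DMSO alone and 100% = DMSO wells spiked with extra 5 µM PC-3 D3A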
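Compound: 8.5 µM single point, 0.8% DMSO / Material: Autoprocessing-dead procaspase-3 D3A mutant enzyme / Timing: 1 h preincubation plus 2 h reaction at 25 °C / Medium: Zinc-free HEPES/NaCl buffer with 0.01% Triton X-100 at pH 7.4 / Technique: 405 nm absorbance of p-nitroaniline, reads at 0 and 120 min / Repeats: one well per compound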
Neddylation inh: inhibitors of human cullin neddylation | P61081+Q13564 | TR-FRET cullin neddylation, biochemical | AID 651699 | inhibition, % at 25 µM | 0.58% of 360,000 active; in the data active = inhibition above about 36%
* = called active by the depositor; i = inactive; ? = inconclusive; · = not tested or not shown.

SMILES | HIF activator | Calb FLC | FXN GAA850 act | procasp7 counter | procasp3 activ | Neddylation inh
O=C(OCc1cn([C@H]2CN(CC3CCCCC3)[C@@H](c3ccc(Cl)cc3)C[C@@H]2O)nn1)c1ccccc1 | · | · | 1 | · | · | 6
CN(CC(=O)Nc1ccc(S(=O)(=O)N2CCCC2)cc1)CC(=O)Nc1cccc(F)c1 | 53* | -36 | -2 | 0 | -2 | -6
CCN(CC)c1ccc(/C=N/NC(=O)OC)c(O)c1 | · | 1 | 3 | -4 | 2 | -11
CCOC(=O)[C@]12Cc3c(cc(OC)c(OC)c3OC)[C@H]1N(C1CCCCC1)C(=O)c1cc(OC)ccc12 | · | · | · | · | · | 6
CCOc1ccc2c(C)c(Cl)c(=O)oc2c1 | 96* | -38 | 1 | 0 | -1 | ·
CN1CCN(c2nc(N3CCN(CCO)CC3)nc3ccccc23)CC1 | 0 | -3 | 0 | 3 | -2 | 45*
COc1ccccc1N1CCN(Cc2ccc(O)c3ncccc23)CC1 | 27* | -6 | 4 | 4 | 3 | 4
O=C1CCC[C@@H]2[C@@H](Cc3ccccc3)[C@H](N3CCN(c4ccccc4)CC3)C[C@@H]3CCN1[C@@H]32 | · | · | -2 | · | · | -14
COc1ccc(C2=Nc3ccccc3NC(=O)C2N(Cc2ccccc2)C(=O)C2=NNC(=O)CC2)cc1 (stereo not drawn) | · | · | · | · | · | 6
O=C(c1cc(C2CCCCN2C(=O)CCCc2ccccc2)on1)N1CCOCC1 (stereo not drawn) | · | · | 2 | · | · | 6
CC(C)[C@@H]1CC[C@@H](C)C[C@H]1OC(=O)C[n+]1cc(-c2ccc(Cl)cc2)n2c1CCCCC2 | 1 | 95* | -3 | 8 | -1 | 0
CN(C)c1ccc(C(=O)NCc2ccc3c(c2)OCO3)cc1 | 1 | 1 | 2 | 6 | 1 | 0
COc1ccc(N2C(=O)[C@@H]3C(c4cccnc4)=NO[C@@H]3C2=O)cc1 | 30* | -4 | 2 | -16 | -16 | -2
CCN(CC)c1ccc(/C=N/NC(=O)C(O)c2ccccc2)cc1 (stereo not drawn) | 0 | -3 | 0 | -13 | -7 | 55*
CCn1ccnc1C(O)c1ccccc1OC (stereo not drawn) | 27* | -4 | 2 | 5 | 1 | -4
O=C(Cc1cccs1)N/N=C\c1ccc([N+](=O)[O-])s1 | -1 | 8 | -1 | 8 | 3 | -7
COc1ccc(CNC(=O)C(=O)NCC2OCCN2S(=O)(=O)c2ccc(OC)c(OC)c2)cc1 (stereo not drawn) | 0 | -1 | -1 | 4 | -2 | -2
COc1cccc(/C=N\NC(=O)c2ccc(Cn3cc(Br)c([N+](=O)[O-])n3)o2)c1O | 18* | 102* | -8 | 0 | 1 | -38
CC(C)(C)NC(=O)c1oc2ccccc2c1COc1ccccc1 | -1 | 2 | 3 | 5 | 2 | 5
CCOC(=O)c1oc2cc(C)cc(C)c2c1C | 0 | 3 | 0 | 1 | 8 | 11
CCC(C)NC(=O)c1ccc(C)c(NC(=O)C2=C(C)OCCS2)c1 (stereo not drawn) | -19 | 1 | 0 | -6 | 1 | 2
COCc1cccc(-c2csc(C(C)(NC(C)=O)c3ccccc3)n2)c1 (stereo not drawn) | · | · | 0 | · | · | 3
Cc1ccc(-n2c(-c3ccc(Br)cc3)c[n+]3c2CCc2ccc4cccnc4c2-3)cc1 | -1 | 99* | -14 | -14 | -9 | -12
COc1ccc(C2c3ccc4ccccc4c3Oc3ncn(CCN4CCOCC4)c(=N)c32)cc1 (stereo not drawn) | 0 | 101* | 4 | -3 | 3 | 7
COc1ccc([C@@H]2[C@@H]3C(=O)N(C(C)(C)C)C(=O)[C@@H]3[C@]3(Cc4ccc(Cl)cc4)C(=O)N(c4ccc(C)cc4)C(=O)N23)cc1 | 0 | 2 | -2 | -2 | 5 | -8
SMILES | HIF activator | Calb FLC | FXN GAA850 act | procasp7 counter | procasp3 activ | Neddylation inh
Cc1ccc(N=Nc2ccc(O)c(P(=O)(c3ccccc3)c3ccccc3)c2)cc1 | 0 | -2 | -2 | -4 | -22 | -5
CSc1nn2c(C(F)(F)F)cc(C(F)(F)F)nc2c1C(=O)O | -1 | 112* | -1 | 3 | -4 | -14
O=C(Cc1c(Cl)cccc1Cl)N/N=C/c1cccnc1 | · | -1 | 0 | · | · | -5
CC(C)N1CCC(=NNC(=O)c2cccs2)CC1 | 2 | 4 | 7 | 3 | 12 | 5
CCNC(=O)C1(C)CCCN(C(=O)c2oc3ccccc3c2C)C1 (stereo not drawn) | · | · | 1 | · | · | -4
O=c1c2c(nc3c(-c4ccccc4)c[nH]n13)CCCC2 | 0 | 36 | -3 | 12 | 4 | 38*
O=c1[nH]c2ccccc2nc1-c1ccc(Cl)cc1 | 3 | 0 | 3 | 6 | -2 | 26
